Source: ChEMBL document CHEMBL5257021 (J Med Chem, 2016)
pIC50: −log10 of the molar value. Activity calls are given as the source filed them. The rule behind the calls is not given here.

What was measured:
T47D (Homo sapiens) = test: Cytotoxicity against human T47D cells expressing Y1R assessed as reduction in cell viability treated for 8 hrs followed by culturing in proliferation medium for 72 hrs by resazurin assay
T-47D (Homo sapiens) = test: as above
MDA-MB-468 [1] = test: Cytotoxicity against human MDA-MB-468 cells expressing Y1R assessed as reduction in cell viability treated for 8 hrs followed by culturing in proliferation medium for 72 hrs by resazurin assay; type: functional, cell-based
[2] = Cytotoxicity against human HEK293 cells assessed as cell viability at >= 1 uM treated for 8 hrs followed by culturing in proliferation medium for 72 hrs by resazurin assay; type: toxicity, cell-based; conditions: read-out: Activity
In short: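 Seeding was 6000/well for MDA-MB-231, 10000 for T-47D, and 8000 for MDA-MB-468 and HEK293. After 24 h, cells got compound at 50 to 0.01 μM in FCS-free medium for 8 h at 37 °C, were washed twice, then kept 72 h in culture medium. Resazurin 10% (v/v) was added for 2 h at 37 °C and resorufin fluorescence read (ex 550/em 595 nm). Medium-only cells were set at 100% and 70% ethanol-treated cells at 0%.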

MDA-MB-231 [3] = test: Cytotoxicity against human MDA-MB-231 cells expressing Y1R assessed as reduction in cell viability at 25 uM treated for 8 hrs followed by culturing in proliferation medium for 72 hrs in presence of 10 equiv hY1R agonist, [F7,P34]-NPY by resazurin assay; type: functional, cell-based; conditions: time 80.0 hrs
In short: (§1)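 Breast cancer cells were exposed for 8 h at 37 °C in FCS-free medium to toxic agent together with 10 equiv of hY1R agonist [F7,P34]-NPY. Cells were then washed twice and grown 72 h in culture medium. Medium-treated cells with or without agonist were set at 100% and ethanol-treated cells at 0%. Triplicate, ≥2 independent experiments.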

MDA-MB-231 [4] = test: Cytotoxicity against human MDA-MB-231 cells expressing Y1R assessed as reduction in cell viability treated for 8 hrs followed by culturing in proliferation medium for 72 hrs by resazurin assay
T47D = test: Cytotoxicity against human T47D cells expressing Y1R assessed as reduction in cell viability at 5 uM treated for 8 hrs followed by culturing in proliferation medium for 72 hrs in presence of 10 equiv hY1R agonist, [F7,P34]-NPY by resazurin assay; type: functional, cell-based; conditions: time 80.0 hrs
In short: as §1, with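 “medium. Viability was read by resazurin (10% v/v, 2 h, ex 550/em 595 nm).” for “medium.”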

MDA-MB-468 [5] = test: Cytotoxicity against human MDA-MB-468 cells expressing Y1R assessed as reduction in cell viability at 10 uM treated for 8 hrs followed by culturing in proliferation medium for 72 hrs in presence of 10 equiv hY1R agonist, [F7,P34]-NPY by resazurin assay; type: functional, cell-based; conditions: time 80.0 hrs
In short: as §1

## CN(Cc1cnc2nc(N)nc(N)c2n1)c1ccc(C(=O)N[C@@H](CCC(=O)O)C(=O)O)cc1 [METHOTREXATE]
T47D (Homo sapiens)
  pIC50: 6.30
T-47D (Homo sapiens)
  pIC50: 6.30
MDA-MB-468 [1]; read-out: IC50
  pIC50: 6.70
MDA-MB-468 [1]; read-out: pIC50 (converted)
  IC50: 200 nM
[2]
  viability at 80 h, 1 µM: 65%
MDA-MB-231 [3]
  Activity: Active
MDA-MB-231 [4]; read-out: IC50
  pIC50: 4.82
MDA-MB-231 [4]; read-out: pIC50 (converted)
  IC50: 15800 nM
T47D
  Activity: Active
MDA-MB-468 [5]
  Activity: Active
